The entries come from a sample that favours hits as a whole.
HSF1 inhib = HSF1 inhibition; NIH3T3-HGL HSE-luciferase, MG132-induced, luminescence 8 h; active compounds read low; activity change, negative = inhibition, % at 7.5 µM (by protocol); actives 0.77% (n = 300,000);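 active = more than half of replicate wells show activity change below -50%, luminescence cut by over half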;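 note: luciferase reports HSF-1 transcriptional activity via heat shock element; 0% = median of DMSO wells and -100% = zero luminescence signal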
Lmaj promast = Leishmania major promastigote growth inhibition | actives 9% (n = 200,000) | inhibition, % at 10 µM | Leishmania major promastigotes, resazurin fluorescence viability; in the data active = inhibition above about 50%;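 note: promastigotes grown with compound for 44 hours at 28 °C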
T cruzi repl = blocks replication of Trypanosoma cruzi; T. cruzi beta-gal in NIH3T3, luminescence, 90 h; inhibition, % (test concentration not listed); actives 1.4% (n = 300,000);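 active = mean inhibition across valid replicates above about 55%, limit read from the data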;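 note: signal also drops with host cell toxicity which is not excluded here; 0% = plate median of DMSO wells and 100% = zero luminescence signal; higher percent means less beta-gal luminescence so fewer parasites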
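System: NIH/3T3 fibroblasts plus reporter T. cruzi. Medium: DMEM plus 2% FBS. Probe or stimulus: 5000 reporter trypomastigotes per well. Compound: single 50 nL compound addition per well in DMSO. Incubation: co-culture of at least 90 h after 3 h attachment. Detection: GalScreen β-gal luminescence, detergent lysis, 60 min. Evaluation: parasite load inhibition, %.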
HSF-1 act = increases HSF-1 driven luciferase reporter signal | AID 504408 | activation, % at 9 µM | NIH3T3-HGL HSF-1 luciferase reporter, MG132, 8 h; 100% = twice DMSO control signal | actives 1.7% (n = 300,000);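 active = mean replicate activation of at least 50% with a set share of replicates each reaching 50%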;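 note: 0% = median of the neutral control wells and 100% = twice that signal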
Hsp70 act = switches on Hsp70 transcription. activation, % at 10 µM. AID 1203. HeLa Hsp70 promoter luciferase reporter, luminescence; scaled: vehicle 0, proteasome-inhibitor control 100%. actives 0.04% (n = 200,000);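 active = activation above the mean across all tested compounds plus 3 SD, cutoff set per campaign, cut at about 5.5% in these data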;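 note: 100% = MG132 at 30 µM as the positive control and 0% = DMSO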
Starred values were filed as active, the others as inactive; / = not tested or not shown.

SMILES	HSF1 inhib	Lmaj promast	T cruzi repl	HSF-1 act	Hsp70 act
COCCN(C(=O)COc1ccccc1C#N)c1c(N)n(Cc2ccccc2)c(=O)[nH]c1=O	1	/	-1	-7	/
CC1CCCN(CCCNC(=O)c2cc3c(Cl)nc4ccccc4c3s2)C1 (stereo not given)	-7	100*	77*	3	0
Cc1ccc(COc2ccc(CNCCCN3CCCCCC3=O)cc2)cc1	1	/	32	22	/
Cc1ccc(C(O)(C(=O)NN(C(=O)c2ccccc2)c2ccccc2)c2ccc(C)cc2)cc1	1	32	7	-6	0
S=C(Nc1ccc(Nc2ccccc2)cc1)N1CCN(c2ncccn2)CC1	3	-3	1	7	0
Cc1ccc(CSCC(=O)NCc2cccs2)cc1	-8	-2	0	-2	0
CCN1CCN(C(=S)Nc2ccc3nc(N4CCN(C)CC4)cc(C)c3c2)CC1	1	67*	22	3	0
Cc1ccc(NC(=O)CN(C)C(=O)Cn2ccsc2=N)cc1	0	-4	-17	2	0
CCCS(=O)(=O)N1CCC(C(=O)N2CCC(Cc3ccccc3)CC2)CC1	-2	-2	-5	0	0
COc1cc(/C=N/N2C(=O)c3ccccc3NC2(C)c2cccc([N+](=O)[O-])c2)cc(Br)c1O (stereo not given)	44	-3	-10	56*	0
CCOC(=O)c1cnc2c(OC)cccc2c1N1CCN(c2ccccc2OC)CC1	4	63*	9	1	0
CCCN1CCC(N2CCN(c3cccc(C(F)(F)F)c3)CC2)CC1	6	100*	50	3	0
O=C(Nc1cccc(O)c1)c1ccccc1[N+](=O)[O-]	0	-1	-13	12	0
Cc1ccc(NC(=S)N2CCN(Cc3ccccc3)CC2)cc1	9	-2	-24	-6	0
Cc1cc(C)c2c3c(oc2n1)C(=O)N(c1cccc(Cl)c1)CC(=O)N3	-4	/	-1	-16	/
CC(C)(C)c1ccc(OCC(O)CN2CCN(C(=O)c3ccccc3)CC2)cc1 (stereo not given)	-5	/	3	9	/
Cc1ccc[n+](CC(=O)Nc2cc(C(F)(F)F)ccc2Cl)c1	-5	-8	-18	-15	0
COc1ccc2c(c1)c(=O)oc1c(C)c(OC(C)C(=O)N[C@@H](Cc3c[nH]c4ccc(O)cc34)C(=O)O)ccc12 (stereo not given in full)	3	/	1	-4	/
CCN1C(=O)c2cccc3c(S(=O)(=O)Nc4ccccc4OC)ccc1c23	27	17	8	59*	0
Cc1c(C(=O)Nc2ccc(Cc3ccncc3)cc2)cccc1[N+](=O)[O-]	3	96*	-66	3	0
CCCn1c(=N)n(CC(O)COc2ccc(C)cc2)c2ccccc21 (stereo not given)	-3	/	6	-3	/
CC(C)C(=O)Nc1ccccc1-c1nc2ccccc2[nH]c1=O	-3	/	0	16	/
COc1ccc(NC(=O)C2CCCN(CCCc3ccccc3)C2)cc1OCC(C)C (stereo not given)	2	/	34	4	/
COc1nnc(-c2ccc(N3CCCCC3)c(NC(=O)C3CCCCC3)c2)c2ccccc12	7	54*	34	7	0
CC[n+]1c(/C=C/c2ccc(OC(C)=O)c(OC)c2)ccc2ccccc21	9	/	8	22	/
SMILES	HSF1 inhib	Lmaj promast	T cruzi repl	HSF-1 act	Hsp70 act
CCOC(=O)Cc1csc(NS(=O)(=O)c2ccc(SC)cc2)n1	0	-2	-2	-14	0
CCc1ccccc1NC(=O)c1ccc(NCCc2ccccc2)c([N+](=O)[O-])c1	-5	67*	9	-2	0
CC(C)(C)N=C1NC(=NC(C)(C)C)c2ccccc21	8	66*	36	35	0
Cc1ccc(-c2cc(C(=O)N/N=C/C(Br)=C/c3ccccc3)n[nH]2)o1	91	34	-15	121*	0
O=C(N/C(=C/C=C/c1ccccc1)C(=O)N1CCCCC1)c1ccc([N+](=O)[O-])cc1	-3	61*	21	2	0
O=C(NCc1cccnc1)c1ccc(-c2cc(Cl)ccc2Cl)o1	-2	-2	56*	4	0
O=C(O/N=C(\c1ccccc1)c1ccccn1)c1ccc(Cl)c(Cl)c1	15	-7	-6	62*	0
O=c1c2ccccc2nnn1CSc1nnc(-c2cccc(S(=O)(=O)N3CCCCC3)c2)o1	21	71*	32	46	0
O=C(Nc1ccc(C(F)(F)F)cc1)c1cc(S(=O)(=O)NCC2COc3ccccc3O2)ccc1F (stereo not given)	1	12	45	5	0
CC(=O)c1cccc(S(=O)(=O)NCCC(=O)O)c1	5	-1	-7	-3	0
CCOc1ccc(NC(=O)c2c(NC(=O)CNCCN3CCOCC3)sc3c2CCC3)cc1	-7	/	61*	11	/
O=C(N/N=C/c1cc(Br)c(Br)s1)c1ccncc1	-18	98*	39	-26	0

Bioassay records as filed in PubChem.
